HIV Rev-RRE inh = HIV Rev-RRE protein-RNA interaction inhibition; P05866; inhibition, % at 8 µM; Rev peptide-RRE RNA binding, FRET; actives 0.79% (n = 97,000);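 active = inhibition above the screen-wide mean plus 3 SD, cut at about 35% in these data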
Target sequence (P05866 whole entry, looked up): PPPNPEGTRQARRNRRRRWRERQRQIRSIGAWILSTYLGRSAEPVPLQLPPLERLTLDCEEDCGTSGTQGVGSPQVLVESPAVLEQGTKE
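Assay system: labelled RRE RNA duplex and labelled Rev peptide / Medium: HEPES pH 7.5 salt buffer with EDTA / Reagent: labelled Rev peptide / Schedule: 5 + 15 min at 25 °C / Signal: FRET, excitation 480 nm, emission 540 nm donor and 671 nm acceptor / Benchmarks: DMSO and neomycin B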
sEH inh = blocks human soluble epoxide hydrolase activity | inhibition, % at 2 µM | P34913 | actives 0.34% (n = 91,000) | recombinant human sEH enzymatic activity assay | AID 707; in the data active = inhibition above about 80%
Target sequence (P34913 whole entry, looked up): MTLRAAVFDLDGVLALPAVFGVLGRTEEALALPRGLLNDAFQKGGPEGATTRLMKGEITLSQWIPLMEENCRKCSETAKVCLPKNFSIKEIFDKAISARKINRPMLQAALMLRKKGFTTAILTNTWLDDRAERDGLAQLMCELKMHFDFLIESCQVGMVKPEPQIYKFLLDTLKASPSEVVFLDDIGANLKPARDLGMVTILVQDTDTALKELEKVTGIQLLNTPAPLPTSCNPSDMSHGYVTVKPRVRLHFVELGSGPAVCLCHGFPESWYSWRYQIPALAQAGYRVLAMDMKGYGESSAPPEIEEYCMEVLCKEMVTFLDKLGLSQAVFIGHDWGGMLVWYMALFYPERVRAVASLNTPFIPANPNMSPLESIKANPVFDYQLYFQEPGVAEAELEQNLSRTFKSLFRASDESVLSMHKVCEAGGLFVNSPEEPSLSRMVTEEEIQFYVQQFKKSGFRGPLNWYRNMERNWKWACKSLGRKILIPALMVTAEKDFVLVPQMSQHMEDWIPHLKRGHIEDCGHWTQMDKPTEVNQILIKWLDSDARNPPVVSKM
sEH act = activators of human soluble epoxide hydrolase. P34913. actives 0.04% (n = 91,000). AID 717. purified human sEH enzymatic activity, activator screen. activation, % at 2 µM; in the data active = activation above about 37%
ERb SRC1 inh = blocks coactivator binding to human estrogen receptor beta; TR-FRET ER-beta LBD / SRC1-Cy5 peptide binding; receptor agonist-loaded with 1 µM estradiol; AID 633; actives 1.3% (n = 86,000); inhibition, % at 25.6 µM;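 active = compounds whose percent inhibition of the receptor-coactivator binding signal exceeds about 50% in the single-dose screen, limit read from the data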
ERa coact inh = ER-alpha (human) coactivator binding inhibition. TR-FRET ER-alpha LBD / SRC-1 peptide, estradiol-bound. inhibition, % at 25.6 µM. actives 1.7% (n = 86,000); in the data active = inhibition above about 50%
ERa SRC1 pot = enhances coactivator binding to human estrogen receptor alpha; coactivator binding (% of control), % at 25.6 µM; P03372; TR-FRET ERalpha-LBD/SRC-Cy5 coactivator binding, 2 h; 100 = basal binding, no effect; actives 1.3% (n = 86,000); in the data active = activity above about 200%;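 note: binding measured in presence of low estradiol as agonist stimulus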
Of the large screens only hits and unclear results are named; the others gave an inactive call; [ ] = remark or other dose. Rows were chosen to be rich in hits. Some 3.5% of all compounds tested hit in one or more screens of this group.

O=C(CSc1nnnn1-c1ccccc1F)Nc1nc2ccccc2s1	none (no result: ERb SRC1 inh, ERa coact inh, ERa SRC1 pot)
Cc1cc2cc(CNC(=O)c3ccc(S(=O)(=O)N4CCOCC4)cc3)ccc2n1C	ERa SRC1 pot 275.7[fluorescence artefact?]
Cc1ccc(C(=O)COC(=O)c2n[nH]c(=O)c3ccccc23)cc1	none (no result: ERb SRC1 inh, ERa coact inh, ERa SRC1 pot)
Cc1nc2c(c(=O)n1CC1CCCO1)c1nc3ccccc3nc1n2Cc1ccc2c(c1)OCO2 (configuration not stated)	ERb SRC1 inh 58[fluorescence artefact?], ERa coact inh 69[fluorescence artefact?] (no result: HIV Rev-RRE inh, sEH inh, sEH act)
COc1ccc2nc(NC(=O)CSc3nc4cccnc4n3C)sc2c1	none
Cn1c(C(=O)OC(C(=O)NC2CCCCC2)c2ccncc2)cc2sccc21 (configuration not stated)	ERa SRC1 pot 262.7[fluorescence artefact?]
CCN(CC)c1nc(C#N)cc(-c2ccc(OC)cc2)n1	none
Cn1nc(C(=O)Nc2sccc2C(N)=O)ccc1=O	ERb SRC1 inh 54.3[fluorescence artefact?], ERa coact inh 62.9[fluorescence artefact?]
COc1ccc2nc(NC(=O)c3cccc(OCc4c(C)noc4C)c3)sc2c1	none (no result: HIV Rev-RRE inh, sEH inh, sEH act)
O=c1c2[nH]c3ccccc3c2ncn1CCC1=CCCCC1	ERa SRC1 pot 308[fluorescence artefact?]
CN1CCN(c2ccccc2NC(=O)c2cc(Br)ccc2Cl)CC1	ERa coact inh 82[fluorescence artefact?]
O=C(Nc1nc2ccccc2s1)c1cc2c(s1)-c1ccccc1OC2	ERa coact inh 71
C#Cc1ccc(C(=O)Nc2cc(C(N)=O)ccc2N2CCOCC2)cc1	ERa coact inh 69[fluorescence artefact?]
O=C(Nc1cccc(C(=O)O)c1)/C(=C\c1ccccc1)NC(=O)c1ccccc1Cl	none (no result: ERb SRC1 inh, ERa coact inh, ERa SRC1 pot)
CC1(C)C(=O)C2(C(=O)NCc3ccccc3)CCC1C2 (configuration not stated)	none
CCOc1ccc(C2=C/C(=C/c3cccnc3)C(=O)O2)cc1	HIV Rev-RRE inh 111.2[fluorescence artefact?] (no result: ERb SRC1 inh, ERa coact inh, ERa SRC1 pot)
Nc1cc2c([N+](=O)[O-])cccc2o1	HIV Rev-RRE inh 51
N#CC(C(=O)NCc1ccccc1)c1nc2ccccc2nc1N1CCCC1 (configuration not stated)	HIV Rev-RRE inh 62 (no result: ERb SRC1 inh, ERa coact inh, ERa SRC1 pot)
COCC(=O)NCc1nc2ccccc2n1Cc1ccccc1F	none (no result: HIV Rev-RRE inh, sEH inh, sEH act)
O=C1CC(Sc2nnnn2-c2ccccc2)C(=O)N1c1cccc(Cl)c1 (configuration not stated)	none (no result: ERb SRC1 inh, ERa coact inh, ERa SRC1 pot)
O=C(Cn1nc(-c2ccc(Cl)cc2)c2ccccc2c1=O)NCC1CCCO1 (configuration not stated)	none
CCOc1ccc(C(=O)NCc2cccnc2)cc1	none
O=c1cc(C(F)(F)F)nc(-n2[nH]c3c(c2=O)CCCC3)[nH]1	HIV Rev-RRE inh 67 (no result: ERb SRC1 inh, ERa coact inh, ERa SRC1 pot)
COCCOC(=O)C1=C(C)NC(SCC(=O)NC(C)(C)C)=C(C#N)C1c1ccco1 (configuration not stated)	none
CCC(C(=O)OC)n1cnc2c(cnn2-c2ccc(Cl)cc2)c1=O (configuration not stated)	none
Clc1ccc(-c2cn3cccnc3n2)cc1Cl	HIV Rev-RRE inh 39
COc1ccc(NC(=O)COc2ccccc2)c(OC)c1	none
Cc1n[nH]c(C)c1S(=O)(=O)N(CC(=O)N1CCc2ccccc21)c1ccc(C(C)C)cc1	ERb SRC1 inh 50, ERa coact inh 54[fluorescence artefact?]
CC1Cc2ccccc2N1C(=O)CSc1nc2ccccc2n1CC(=O)N1CCOCC1 (configuration not stated)	none
COc1ccc(-c2ccc(-c3noc(-c4ccc(OC)c(OC)c4)n3)c(OC)n2)cc1	ERa coact inh 80.5 (no result: HIV Rev-RRE inh, sEH inh, sEH act)
COc1ccc(-c2c3c(=O)n(C)c(=O)n(C)c3cn2Cc2ccccn2)cc1	none
O=C(COc1ccc(Cl)cc1Cl)NC(=O)N1CCCCC1	none
COc1ccc(C2c3sc(=O)[nH]c3SC3C4CCC(C4)C23)cc1OC (configuration not stated)	none
N=c1c(-c2nc3ccccc3[nH]2)cc(C(=O)c2cccs2)nn1-c1ccccc1	ERb SRC1 inh 62[fluorescence artefact?], ERa coact inh 92[fluorescence artefact?]
CCCCn1c2nc3ccccc3nc2c2c(=N)oc(C)nc21	ERa SRC1 pot 314[fluorescence artefact?] (no result: HIV Rev-RRE inh, sEH inh, sEH act)
CN1CCCC(OC(=O)c2ccc3c(c2)OCCO3)C1 (configuration not stated)	ERb SRC1 inh 60.3
CCN(CC)S(=O)(=O)c1cccc(C(=O)NCCc2ccccc2)c1	sEH inh 81.3
Cc1cccc(NC(=O)c2sc3nc4c(c(-c5cccs5)c3c2N)CN(C)CC4)c1	HIV Rev-RRE inh 71
On1c2c(c3c4nonc4ccc31)CCCC2	none
CCc1cc2c(=O)n(CC)c(SC(C)C(=O)Nc3c(C)n(C)n(-c4ccccc4)c3=O)nc2s1 (configuration not stated)	ERb SRC1 inh 55
CCSCc1nnc(SCC(=O)Nc2cccc(SC)c2)n1C	none
O=C(O)c1ccc(NS(=O)(=O)/C=C/c2ccccc2)cc1O	none
C=CCc1c(C)nc(C)nc1N/N=C/c1ccccc1O	HIV Rev-RRE inh 41
O=C(Nc1ccccc1)C1Cc2ccccc2CN1C(=O)c1ccco1 (configuration not stated)	none (no result: ERb SRC1 inh, ERa coact inh, ERa SRC1 pot)
Cc1c(Cl)cccc1NC(=O)CC1SCCNC1=O (configuration not stated)	ERb SRC1 inh 54 (no result: HIV Rev-RRE inh, sEH inh, sEH act)
CCOC(=O)N1CCc2c(sc3c2C(=O)NC(c2ccc(-c4ccc(Cl)cc4)o2)N3)C1 (configuration not stated)	ERb SRC1 inh 56[fluorescence artefact?], ERa coact inh 79 (no result: HIV Rev-RRE inh, sEH inh, sEH act)
CN(C)C(CNC(=O)c1cccc(S(=O)(=O)N2CC3(C)CC2CC(C)(C)C3)c1)c1ccco1 (configuration not stated)	none (no result: HIV Rev-RRE inh, sEH inh, sEH act)
CCn1c(SCC(=O)Nc2cc3oc4ccccc4c3cc2OC)nnc1-c1cccs1	none
CCCOC(=O)CSc1nc(N)c(C#N)c(-c2ccco2)c1C#N	none
COc1ccc(C2=CC(c3c(C)nn(-c4ccccc4)c3Cl)n3nnnc3N2)cc1OC (configuration not stated)	HIV Rev-RRE inh 51
CC(C)(C)NC(=O)Nc1ccc2nccnc2c1	none
Cc1ccnc(NS(=O)(=O)c2ccc(NC(=O)Cc3cccs3)cc2)n1	ERb SRC1 inh 62, ERa coact inh 67
COc1ccc(NC(=O)CSc2nnc(-c3cccs3)n2-c2ccccc2)cc1	ERa SRC1 pot 323[fluorescence artefact?] (no result: sEH inh, sEH act)
COc1ccc2cc(C#N)c(SCC(=O)NNC(=O)Cc3ccccc3)nc2c1	none (no result: ERb SRC1 inh, ERa coact inh, ERa SRC1 pot)
CCOc1ccc2nc(NC(=O)CCC(=O)c3cccs3)sc2c1	ERb SRC1 inh 50.9, ERa coact inh 59.7[fluorescence artefact?]
COc1ccccc1NC(=O)Nc1c(C)n(C)n(-c2ccccc2)c1=O	none
COc1ccc(-c2ccc(-c3noc(-c4cccs4)n3)c(OC)n2)cc1	ERa SRC1 pot 473.7
Cc1ccc(-n2cc(C(=O)c3ccc(F)cc3)nn2)cc1Cl	none (no result: ERb SRC1 inh, ERa coact inh, ERa SRC1 pot)
NC(=O)c1c(NC(=O)c2cccs2)sc2c1CCCCCC2	ERa coact inh 60 (no result: HIV Rev-RRE inh, sEH inh, sEH act)
O=C(CCCN1C(=O)c2ccccc2C1=O)Nc1ccc(S(=O)(=O)N2CCCCC2)cc1	sEH inh 89
COc1ccc2cc(-c3nc4ccccc4n3C)c(=O)oc2c1	none
Cc1ccc(/C=c2/sc3nnc(-c4ccccc4Cl)n3c2=O)o1	ERa coact inh 58[fluorescence artefact?]

Screens as filed in PubChem.
